Calls of active or inactive are those of the source. No cut-off for these calls is given here.
Columns and labels:
Histone deacetylase 1 [1] = biological target: T1, Histone deacetylase 1 (Homo sapiens, UniProt Q13547); test: Inhibition of full length recombinant human C-terminal FLAG-tagged HDAC1 expressed in sf9 cells preincubated for 5 mins followed by biotinylated H3K9-Ac substrate addition and measured after 60 mins by HTRF assay
[2] = biological target: T2, Protein deacetylase HDAC6 (Homo sapiens, UniProt Q9UBN7); test: Inhibition of full length recombinant human N-terminal GST-tagged HDAC6 expressed in baculovirus infected sf9 cells preincubated for 5 mins followed by biotinylated H3K9-Ac substrate addition and measured after 60 mins by HTRF assay
T2 sequence (Q9UBN7 whole entry): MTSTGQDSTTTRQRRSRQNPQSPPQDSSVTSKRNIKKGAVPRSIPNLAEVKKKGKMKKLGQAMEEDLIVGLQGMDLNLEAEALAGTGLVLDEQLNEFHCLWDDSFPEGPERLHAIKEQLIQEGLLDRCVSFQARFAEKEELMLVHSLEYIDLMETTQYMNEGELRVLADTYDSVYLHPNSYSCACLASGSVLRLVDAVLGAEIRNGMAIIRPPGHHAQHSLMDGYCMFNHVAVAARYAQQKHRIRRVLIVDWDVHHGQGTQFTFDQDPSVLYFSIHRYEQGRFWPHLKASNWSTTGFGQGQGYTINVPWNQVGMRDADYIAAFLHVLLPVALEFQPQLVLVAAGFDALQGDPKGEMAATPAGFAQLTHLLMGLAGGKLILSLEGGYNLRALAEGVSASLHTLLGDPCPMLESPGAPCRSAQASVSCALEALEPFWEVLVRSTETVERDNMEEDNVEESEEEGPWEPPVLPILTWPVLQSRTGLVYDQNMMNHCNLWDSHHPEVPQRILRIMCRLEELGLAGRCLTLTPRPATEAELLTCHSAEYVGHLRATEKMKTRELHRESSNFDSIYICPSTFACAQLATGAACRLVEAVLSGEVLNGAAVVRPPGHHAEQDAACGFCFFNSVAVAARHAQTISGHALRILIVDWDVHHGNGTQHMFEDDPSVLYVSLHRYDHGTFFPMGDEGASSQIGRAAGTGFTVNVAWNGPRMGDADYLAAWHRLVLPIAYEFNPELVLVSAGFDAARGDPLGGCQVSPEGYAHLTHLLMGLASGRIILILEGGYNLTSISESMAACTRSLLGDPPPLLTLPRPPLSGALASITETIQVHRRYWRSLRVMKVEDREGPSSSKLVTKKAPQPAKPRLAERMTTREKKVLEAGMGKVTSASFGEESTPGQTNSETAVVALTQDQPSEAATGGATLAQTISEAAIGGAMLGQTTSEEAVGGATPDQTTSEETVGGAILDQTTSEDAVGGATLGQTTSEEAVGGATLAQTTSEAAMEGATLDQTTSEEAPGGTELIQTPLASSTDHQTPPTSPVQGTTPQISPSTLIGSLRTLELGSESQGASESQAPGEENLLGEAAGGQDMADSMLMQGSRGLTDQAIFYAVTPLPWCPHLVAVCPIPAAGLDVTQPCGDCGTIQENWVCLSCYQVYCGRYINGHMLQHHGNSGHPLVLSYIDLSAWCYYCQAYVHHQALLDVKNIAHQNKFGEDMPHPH

Homo sapiens = organism: Homo sapiens; test: Selectivity index, ratio of IC50 for full length recombinant human C-terminal FLAG-tagged HDAC1 expressed in sf9 cells to IC50 for full length recombinant human N-terminal GST-tagged HDAC6 expressed in baculovirus infected sf9 cells
[3] = biological target: T3, Protein deacetylase HDAC6 (Homo sapiens) (UniProt Q9UBN7); test: Inhibition of HDAC6 in human RPMI8226 cells assessed as increase in acetylated-tubulin level at 10 uM after 24 hrs by Western blot analysis; type: cell-based
T3 sequence (whole entry): T2 sequence (Q9UBN7 whole entry)
Summary of the method: (§1)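 RPMI-8226 cells exposed to compound at 10 μM for 24 h. Acetylated histone H3 and acetylated tubulin were then detected by immunoblot with specific antibodies.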

[4] = biological target: Apoptosis regulator Bcl-2 (Homo sapiens, UniProt P10415); test: Inhibition of FAM-Bid peptide binding to Bcl2 (unknown origin) by fluorescence polarization assay
RPMI-8226 = test: cells; type: functional, cell-based; settings: Homo sapiens, RPMI-8226, 72 h
U-266 = test: cells; type: functional, cell-based; settings: Homo sapiens, U-266, 72 h
Histone deacetylase 1 [5] = biological target: T1, Histone deacetylase 1; test: Inhibition of HDAC1 in human RPMI8226 cells assessed as increase in acetylated-H3 level at 10 uM after 24 hrs by Western blot analysis; type: cell-based; summary of the method: as §1

T1 sequence (Q13547 whole entry): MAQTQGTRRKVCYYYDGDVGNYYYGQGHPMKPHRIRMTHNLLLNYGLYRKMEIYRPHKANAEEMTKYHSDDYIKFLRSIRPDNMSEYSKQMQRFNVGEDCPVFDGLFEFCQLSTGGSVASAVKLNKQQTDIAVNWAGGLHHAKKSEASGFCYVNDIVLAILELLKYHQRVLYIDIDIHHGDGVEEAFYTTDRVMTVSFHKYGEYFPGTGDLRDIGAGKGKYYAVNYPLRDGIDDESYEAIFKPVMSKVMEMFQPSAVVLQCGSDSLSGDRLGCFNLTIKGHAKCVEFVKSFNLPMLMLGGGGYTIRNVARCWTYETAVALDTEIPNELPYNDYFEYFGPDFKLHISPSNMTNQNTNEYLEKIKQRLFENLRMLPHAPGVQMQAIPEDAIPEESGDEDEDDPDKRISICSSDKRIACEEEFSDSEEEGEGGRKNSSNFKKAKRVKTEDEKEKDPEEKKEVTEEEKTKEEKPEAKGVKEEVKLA
Apoptosis regulator Bcl-2, sequence (P10415 whole entry): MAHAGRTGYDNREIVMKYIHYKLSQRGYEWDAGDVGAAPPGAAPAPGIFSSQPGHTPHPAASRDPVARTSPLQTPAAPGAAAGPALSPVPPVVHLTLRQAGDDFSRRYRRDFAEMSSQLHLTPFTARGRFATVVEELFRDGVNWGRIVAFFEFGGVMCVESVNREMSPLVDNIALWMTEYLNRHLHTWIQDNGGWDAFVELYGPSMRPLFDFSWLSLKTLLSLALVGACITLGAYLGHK

Structure (SMILES) | IC50 (Histone deacetylase 1 [1]) [nM] | IC50 [2] [nM] | inhibition [3] | IC50 [4] [nM] | IC50 (RPMI-8226) [nM] | IC50 (U-266) [nM] | inhibition (Histone deacetylase 1 [5]) | Ratio IC50 (Homo sapiens)
CC1(C)CCC(CN2CCN(c3ccc(C(=O)NS(=O)(=O)c4ccc(NCCCCCC(=O)NO)c([N+](=O)[O-])c4)c(Oc4cnc5[nH]ccc5c4)c3)CC2)=C(c2ccc(Cl)cc2)C1 | 847 | 28 | Active | 230 | 300 | 27100 |  | > 10
O=C(CCCCCCNC(=O)c1cnc(N(c2ccccc2)c2ccccc2)nc1)NO [RICOLINOSTAT] |  |  |  |  | 11000 | 21200 |  | 
CC1(C)CCC(CN2CCN(c3ccc(C(=O)NS(=O)(=O)c4ccc(NCC5CCOCC5)c([N+](=O)[O-])c4)c(Oc4cnc5[nH]ccc5c4)c3)CC2)=C(c2ccc(Cl)cc2)C1 [VENETOCLAX] |  |  |  |  | 2700 | 94000 |  | 
CC1(C)CCC(CN2CCN(c3ccc(C(=O)NS(=O)(=O)c4ccc(NCCC(=O)NO)c([N+](=O)[O-])c4)c(Oc4cnc5[nH]ccc5c4)c3)CC2)=C(c2ccc(Cl)cc2)C1 | > 1000 | > 1000 |  |  |  |  |  | 
CC1(C)CCC(CN2CCN(c3ccc(C(=O)NS(=O)(=O)c4ccc(NCCCCCCCC(=O)NO)c([N+](=O)[O-])c4)c(Oc4cnc5[nH]ccc5c4)c3)CC2)=C(c2ccc(Cl)cc2)C1 | 281 | 19 | Active | 250 | 200 | 8700 | Active | > 10
CC1(C)CCC(CN2CCN(c3ccc(C(=O)NS(=O)(=O)c4ccc(NCC(=O)NO)c([N+](=O)[O-])c4)c(Oc4cnc5[nH]ccc5c4)c3)CC2)=C(c2ccc(Cl)cc2)C1 | > 1000 | > 1000 |  |  |  |  |  | 

Continued, in another order:

IC50 (Histone deacetylase 1 [1]) [nM] | IC50 [2] [nM] | inhibition [3] | IC50 [4] [nM] | IC50 (RPMI-8226) [nM] | IC50 (U-266) [nM] | inhibition (Histone deacetylase 1 [5]) | Structure (SMILES) | Ratio IC50 (Homo sapiens)
665 | 28 | Active | 240 | 300 | 9800 |  | CC1(C)CCC(CN2CCN(c3ccc(C(=O)NS(=O)(=O)c4ccc(NCCCCCCC(=O)NO)c([N+](=O)[O-])c4)c(Oc4cnc5[nH]ccc5c4)c3)CC2)=C(c2ccc(Cl)cc2)C1 | > 10
> 1000 | > 1000 |  |  |  |  |  | CC1(C)CCC(CN2CCN(c3ccc(C(=O)NS(=O)(=O)c4ccc(NCCCC(=O)NO)c([N+](=O)[O-])c4)c(Oc4cnc5[nH]ccc5c4)c3)CC2)=C(c2ccc(Cl)cc2)C1 | 
> 1000 | > 1000 |  |  |  |  |  | CC1(C)CCC(CN2CCN(c3ccc(C(=O)NS(=O)(=O)c4ccc(NCCCCC(=O)NO)c([N+](=O)[O-])c4)c(Oc4cnc5[nH]ccc5c4)c3)CC2)=C(c2ccc(Cl)cc2)C1 | 

Source: ChEMBL document CHEMBL4330103, “Design, synthesis, and bioactivity evaluation of novel Bcl-2/HDAC dual-target inhibitors for the treatment of multiple myeloma” (Bioorg Med Chem Lett, 2019)
